Laboratory results published in ChEMBL document CHEMBL1142436, “Design and synthesis of 4-substituted indolo[3,2-e][1,2,3]triazolo[1,5-a]pyrimidine derivatives with antitumor activity” (2008).

How the values were obtained:
Assay type in all cases: functional
OVCAR-3 = test: Growth inhibition of human OVCAR-3 cells after 48 hrs; conditions: OVCAR-3, 48 h
Summary of the method: (§1)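 NCI ~60-line screen. Cells were grown in RPMI 1640 with 5% FBS and 2 mM L-glutamine and plated at 5000–40000 cells/well. After a 24 h preincubation, five drug concentrations from DMSO stocks were added for 48 h at 37 °C. Cells were TCA-fixed, stained with SRB and read at 515 nm. GI50 was taken from time-zero and control absorbances and reported as pGI50.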

Malme-3M = test: Growth inhibition of human MALME3M cells after 48 hrs; summary of the method: as §1
NCI-H460 = test: Growth inhibition of human NCI-H460 cells after 48 hrs; conditions: NCI-H460, 48 h; summary of the method: as §1
EKVX = test: Growth inhibition of human EKVX cells after 48 hrs; summary of the method: as §1
T47D = test: Growth inhibition of human T47D cells after 48 hrs
Summary of the method: (§2)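 NCI 60-line screen: cells in RPMI 1640 with 5% FBS and 2 mM L-glutamine, plated at 5000–40000 cells/well, grown 24 h (37 °C, 5% CO₂), then exposed to five 10-fold or ½-log dilutions (DMSO stock) for 48 h. Fixed with TCA (final 10% for adherent cells, 16% for suspension cells), then SRB stained with absorbance at 515 nm. GI50 from percentage growth relative to time-zero and control wells.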

RPMI-8226 = test: Growth inhibition of human RPMI8226 cells after 48 hrs; conditions: RPMI-8226, 48 h; summary of the method: as §1
SK-MEL-5 = test: Growth inhibition of human SK-MEL5 cells after 48 hrs; conditions: SK-MEL-5, 48 h; summary of the method: as §1
NCI/ADR-RES = test: Growth inhibition of human NCI/ADR-RES cells after 48 hrs; summary of the method: as §1
SF-268 = test: Growth inhibition of human SF268 cells after 48 hrs; conditions: SF-268, 48 h; summary of the method: as §1
[1] = Growth inhibition of human HS578T cells after 48 hrs; conditions: Hs-578T; summary of the method: as §1
TK-10 = test: Growth inhibition of human TK10 cells after 48 hrs; conditions: TK-10, 48 h; summary of the method: as §2
UO-31 = test: Growth inhibition of human UO31 cells after 48 hrs; conditions: UO-31, 48 h; summary of the method: as §2
SF-295 = test: Growth inhibition of human SF295 cells after 48 hrs; conditions: SF-295, 48 h; summary of the method: as §1
HCT-15 = test: Growth inhibition of human HCT15 cells after 48 hrs; conditions: HCT-15, 48 h; summary of the method: as §1
OVCAR-8 = test: Growth inhibition of human OVCAR8 cells after 48 hrs; conditions: OVCAR-8, 48 h; summary of the method: as §1
M14 = test: Growth inhibition of human M14 cells after 48 hrs; conditions: M14, 48 h; summary of the method: as §1
NCI-H522 = test: Growth inhibition of human NCI-H522 cells after 48 hrs; conditions: NCI-H522, 48 h, read-out: pTGI (converted); summary of the method: as §1
COLO 205 = test: Growth inhibition of human COLO205 cells after 48 hrs; conditions: COLO 205, 48 h; summary of the method: as §1
HCT-116 = test: Growth inhibition of human HCT116 cells after 48 hrs; conditions: HCT-116, 48 h; summary of the method: as §1
CAKI-1 = test: Growth inhibition of human CAKI1 cells after 48 hrs; conditions: CAKI-1, 48 h; summary of the method: as §1
RXF 393 = test: Growth inhibition of human RXF393 cells after 48 hrs; conditions: RXF 393, 48 h; summary of the method: as §1
U-251 = test: Growth inhibition of human U251 cells after 48 hrs; conditions: U-251, 48 h; summary of the method: as §2
786-0 = test: Growth inhibition of human 786-0 cells after 48 hrs; conditions: 786-0, 48 h; summary of the method: as §1
SK-OV-3 = test: Growth inhibition of human SKOV3 cells after 48 hrs; conditions: SK-OV-3, 48 h; summary of the method: as §2
A498 = test: Growth inhibition of human A498 cells after 48 hrs; conditions: A498, 48 h; summary of the method: as §1
A549 = test: Growth inhibition of human A549 cells after 48 hrs; conditions: A549, 48 h; summary of the method: as §1
CCRF-CEM = test: Growth inhibition of human CCRF-CEM cells after 48 hrs; summary of the method: as §1
NCI-H23 = test: Growth inhibition of human NCI-H23 cells after 48 hrs; conditions: Homo sapiens, NCI-H23, 48 h; summary of the method: as §1
MDA-MB-231 = test: Growth inhibition of human MDA-MB-231 cells after 48 hrs; conditions: MDA-MB-231, 48 h; summary of the method: as §1
SN12C = test: Growth inhibition of human SN12C cells after 48 hrs; summary of the method: as §2
NCI-H322M = test: Growth inhibition of human NCI-H322M cells after 48 hrs; summary of the method: as §1
HOP-92 = test: Growth inhibition of human HOP92 cells after 48 hrs; conditions: HOP-92, 48 h; summary of the method: as §1
UACC-257 = test: Growth inhibition of human UACC257 cells after 48 hrs; conditions: UACC-257, 48 h; summary of the method: as §2

## CCCCN(CCCC)CCCn1c(=O)c2c3ccccc3n(C)c2n2nnc(-c3ccccc3)c12
OVCAR-3
  GI50: 49 µM
OVCAR-3; read-out: pTGI (converted)
  TGI: > 100 µM
Malme-3M
  GI50: 28.2 µM
Malme-3M; read-out: pTGI (converted)
  TGI: 89.1 µM
NCI-H460
  GI50: 40.7 µM
NCI-H460; read-out: pTGI (converted)
  TGI: > 100 µM
EKVX
  GI50: 56.2 µM
EKVX; read-out: pTGI (converted)
  TGI: > 100 µM
T47D
  GI50: 55 µM
T47D; read-out: pTGI (converted)
  TGI: > 100 µM
RPMI-8226
  GI50: 6.03 µM
RPMI-8226; read-out: pTGI (converted)
  TGI: 49 µM
SK-MEL-5
  GI50: 31.6 µM
SK-MEL-5; read-out: pTGI (converted)
  TGI: > 100 µM
NCI/ADR-RES
  GI50: 14.1 µM
NCI/ADR-RES; read-out: pTGI (converted)
  TGI: 67.6 µM
SF-268
  GI50: > 100 µM
SF-268; read-out: pTGI (converted)
  TGI: > 100 µM
[1]
  GI50: 38.9 µM
[1]; read-out: pTGI (converted)
  TGI: > 100 µM
TK-10
  GI50: 1.91 µM
TK-10; read-out: pTGI (converted)
  TGI: 22.4 µM
UO-31
  GI50: 6.03 µM
UO-31; read-out: pTGI (converted)
  TGI: 46.8 µM
SF-295
  GI50: 31.6 µM
SF-295; read-out: pTGI (converted)
  TGI: > 100 µM
HCT-15
  GI50: 20.9 µM
HCT-15; read-out: pTGI
  TGI: > 100 µM
OVCAR-8
  GI50: 39.8 µM
OVCAR-8; read-out: pTGI (converted)
  TGI: > 100 µM
M14
  GI50: 21.4 µM
M14; read-out: pTGI (converted)
  TGI: > 100 µM
NCI-H522
  TGI: 10.7 µM
COLO 205
  GI50: 5.01 µM
COLO 205; read-out: pTGI (converted)
  TGI: 63.1 µM
HCT-116
  GI50: 18.6 µM
HCT-116; read-out: pTGI (converted)
  TGI: > 100 µM
CAKI-1
  GI50: 50.1 µM
CAKI-1; read-out: pTGI (converted)
  TGI: > 100 µM
RXF 393
  GI50: 14.1 µM
RXF 393; read-out: pTGI (converted)
  TGI: 42.7 µM
U-251
  GI50: 33.1 µM
U-251; read-out: pTGI (converted)
  TGI: > 100 µM
786-0
  GI50: 38.9 µM
786-0; read-out: pTGI (converted)
  TGI: > 100 µM
SK-OV-3
  GI50: 30.2 µM
SK-OV-3; read-out: pTGI (converted)
  TGI: 30.2 µM
A498
  GI50: 42.7 µM
A498; read-out: pTGI (converted)
  TGI: > 100 µM
A549
  GI50: 43.7 µM
A549; read-out: pTGI (converted)
  TGI: > 100 µM
CCRF-CEM
  GI50: 4.17 µM
CCRF-CEM; read-out: pTGI (converted)
  TGI: 91.2 µM
NCI-H23; read-out: Log LC50 (the source's name) (converted)
  CC50: 12.9 µM
NCI-H23; read-out: pTGI (converted)
  TGI: 63.1 µM
MDA-MB-231
  GI50: 36.3 µM
MDA-MB-231; read-out: pTGI (converted)
  TGI: > 100 µM
SN12C
  GI50: 19.5 µM
SN12C; read-out: pTGI (converted)
  TGI: 95.5 µM
NCI-H322M
  GI50: 28.8 µM
NCI-H322M; read-out: pTGI (converted)
  TGI: > 100 µM
HOP-92
  GI50: 18.6 µM
HOP-92; read-out: pTGI (converted)
  TGI: 44.7 µM
UACC-257
  GI50: 28.8 µM
UACC-257; read-out: pTGI (converted)
  TGI: 83.2 µM
